Rows were chosen to be rich in hits. Some 1.9% of all compounds tested hit in one or more screens of this group.
procasp3 activ = activates human procaspase-3. AID 463141. hit rate 0.11% among 330,000. activation, % at 8.5 µM. recombinant procaspase-3 D3A, Ac-DEVD-pNA absorbance 405 nm. P42574;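 active = activation above the mean of all tested compounds plus 3 SD, cut at about 21% in these data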;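 note: 0% = DMSO alone and 100% = DMSO wells spiked with extra 5 µM PC-3 D3A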
Target sequence (P42574 whole entry D9A/D28A/D175A): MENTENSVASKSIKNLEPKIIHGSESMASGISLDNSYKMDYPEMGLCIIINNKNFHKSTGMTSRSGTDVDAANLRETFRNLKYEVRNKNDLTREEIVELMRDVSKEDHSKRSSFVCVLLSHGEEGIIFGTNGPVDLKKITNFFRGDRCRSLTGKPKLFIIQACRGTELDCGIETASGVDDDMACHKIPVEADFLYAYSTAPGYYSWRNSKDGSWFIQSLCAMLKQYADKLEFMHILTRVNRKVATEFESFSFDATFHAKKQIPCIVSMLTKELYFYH
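assay system = Procaspase-3 D3A mutant | signal = absorbance at 405 nm, 0 and 120 min | times = 1 h preincubation plus 2 h reaction at 25 °C | repeats = single replicate | read-out = % activation between DMSO and enzyme-spiked controls | medium = Zinc-free HEPES saline buffer with Triton X-100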
GAA850 FXN act = frataxin GAA850 promoter activation. HEK293 lucGAA850 FXN promoter luciferase reporter, 24 h; percent of 10 µM SAHA response. activation, % at 6 µM. hit rate 0.56% among 360,000. AID 540364;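 active = activation above the average of all compounds screened plus 3 SD, cutoff fixed separately per campaign, cut at about 7.5% in these data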;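 note: 0% = DMSO wells and 100% = 10 µM SAHA wells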
Calb FLC = affects C. albicans growth with fluconazole; hit rate 0.57% among 300,000; AID 1979; growth inhibition, % (no concentration beside the values); C. albicans CaCi-2 + fluconazole, Alamar Blue growth, 48 h;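 active = growth inhibition above about 58% in most replicates, limit read from the data, passing the limit was not always enough; inconclusive = exactly half the replicates above a set limit; inactive = most replicates below a set limit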;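 note: all wells also contain fluconazole at 8 µg/ml as a sub-toxic cotreatment; 0% = median of DMSO wells and 100% = median of geldanamycin control wells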
HIF act = HIF pathway transcriptional activation. hit rate 0.32% among 300,000. U2OS HRE-luciferase reporter, luminescence; normalized: DMSO 0%, desferrioxamine 100%. AID 1910. activation, % at 7.5 µM (by protocol);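 active = mean activation of at least 10% of the iron chelator positive control signal, with at least half of replicates also reaching 10%; inconclusive = mean and replicate majority disagree about reaching 10%; inactive = mean and most replicates under 10%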
procasp7 counter = counter-screen: procaspase-7 (human) activation; P55210; recombinant procaspase-7, Ac-DEVD-pNA absorbance 405 nm; D23A/D198A/D206A triple mutant, cannot self-cleave; scale: DMSO 0, 5 µM enzyme 100; activation, % at 8.5 µM; hit rate 0.093% among 330,000; AID 463210;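 active = percent activation above the screen-wide mean plus 3 SD, cut at about 25% in these data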
Target sequence (P55210 whole entry D23A/D198A/D206A): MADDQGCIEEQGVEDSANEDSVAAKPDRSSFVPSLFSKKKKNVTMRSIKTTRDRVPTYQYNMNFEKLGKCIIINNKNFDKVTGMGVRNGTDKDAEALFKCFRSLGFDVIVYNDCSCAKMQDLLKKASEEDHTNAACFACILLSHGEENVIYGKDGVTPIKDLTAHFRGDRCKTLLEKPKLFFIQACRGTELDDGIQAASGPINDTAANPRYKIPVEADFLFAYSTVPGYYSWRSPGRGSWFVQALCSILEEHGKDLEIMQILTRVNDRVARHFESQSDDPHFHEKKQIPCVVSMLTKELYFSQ
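Test system: Procaspase-7 triple mutant (PC-7 D3A). Also added: Ac-DEVD-pNA substrate, 400 µM as added. Schedule: 1 h enzyme–compound preincubation and 2 h substrate reaction, both 25 °C. Signal: p-Nitroaniline absorbance at 405 nm, read at 0 and 120 min. Control set: low DMSO alone, high DMSO plus 5 µM PC-7.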
Neddylation inh = blocks human cullin neddylation; hit rate 0.58% among 360,000; AID 651699; inhibition, % at 25 µM; P61081+Q13564; TR-FRET cullin neddylation, biochemical; in the data active = inhibition above about 36%
* = called active by the depositor; i = inactive; ? = inconclusive; . = no result shown.

SMILES | procasp3 activ | GAA850 FXN act | Calb FLC | HIF act | procasp7 counter | Neddylation inh
Cc1cc(NC(=O)COC(=O)[C@@H](NS(=O)(=O)c2ccc(Br)cc2)C(C)C)no1 | -2.6 | -1.9 | 111.1* | 0.1 | 4.1 | 4.8
CCN=C1S/C(=C\c2ccc(-c3cccc(C(=O)O)c3)o2)C(=O)N1CC | -14.8 | 8.4* | 2.5 | 1.8 | -17.2 | 49.4*
COc1cc2c(cc1OC)-c1cc(Nc3ccc(C)cc3)nc(=O)n1CC2 | -3.4 | 6.3 | -7.8 | -11.3 | 4.4 | 35.1
CN1CCN(c2ncnc3c2ncn3[C@H]2CN(Cc3ccc4c(c3)OCO4)C[C@@H](CO)O2)CC1 | . | -0.2 | . | . | . | 4.6
Cc1cnc(C(=O)OCc2csc(CC(=O)Nc3ccccc3C)n2)cn1 | 3.8 | 1.7 | 2.3 | -16.3 | 0.1 | 12.4
NC(=O)c1ncn([C@@H]2O[C@H](CNS(=O)(=O)c3cc4ccccc4s3)[C@@H](O)[C@H]2O)n1 | . | 0.8 | . | . | . | -1.1
COC(=O)c1cc(NC(=S)NC(=O)c2ccccc2)ccc1N1CCOCC1 | 0.6 | 1.9 | 5.5 | 0.6 | -3.8 | -6.3
CC(C)NC(=O)c1csc(COCCO)n1 | . | 1.9 | . | . | . | -1.9
COc1ccc(NC(=O)N2c3ccc(OC)cc3C(C)=CC2(C)C)cc1 | -3.2 | 1.9 | 8.2 | 0.4 | -13.7 | 44.8*
NC(N)=N/N=C/c1ccccc1OC(F)F | 5.2 | -0.1 | -1.5 | 0.2 | 12.8 | -4.4
Cc1nc(SCc2ccc(Cl)c(Cl)c2)ncc1C(=O)O | -0.4 | 1.9 | 89.7* | -0.4 | 16.3 | 0.9
CC(C)Nc1ncnc2c1ncn2[C@H]1CN(Cc2ccccc2)C[C@@H](CO)O1 | . | 2.1 | . | . | . | 0.1
CCOC(=O)c1c(C)[nH]c(C(=O)OC/C(O)=C(\C#N)c2nc3ccccc3[nH]2)c1C | 6.2 | 0.6 | . | . | 3.9 | -11.6
Nc1ncnc(Sc2ncccn2)c1[N+](=O)[O-] | . | -3.2 | 84.8* | 4.2 | . | 0.0
O=C(Nc1nnc([C@H]2C[C@H](O)[C@@H](CO)O2)s1)c1cccc(Oc2ccccc2)c1 | . | 2.5 | . | . | . | 13.8
COc1ccc(CN2CCNC(=O)C2CC(=O)N(C)CC2CCOCC2)cc1OC (stereo not drawn) | 2.6 | -0.5 | -4.1 | 25.8* | 6.6 | 0.4
O=C1NC2(CCCCC2)OC12CCCCC2 | . | 0.2 | . | . | . | 9.0
O=C(c1ccc(-c2cc(Cl)ccc2Cl)o1)N1CCOCC1 | 4.9 | 6.3 | 6.3 | 0.7 | 7.0 | -24.9
CCc1ccc(C2c3[nH]c4ccccc4c3CCN2C(=O)c2ccc(=O)n(C)n2)cc1 (stereo not drawn) | -0.5 | -0.4 | 88.2* | 0.2 | 0.4 | -0.6
Cn1cccc1-c1cc(C(=O)N/N=C/c2cc(Br)ccc2O)[nH]n1 | -52.5 | -3.6 | 33.2 | 10.4* | -76.9 | 26.1
COc1ccc(CN2C(=O)C(CC(=O)NCCCCc3ccccc3)CC(C(=O)N3CCCCCC3)=C2C)cc1 (stereo not drawn) | . | . | . | . | . | -7.7
CCCS(=O)(=O)NC(=O)C1(C)CCCN(C(=O)c2cc(-c3cccs3)oc2C)C1 (stereo not drawn) | . | 1.4 | . | . | . | 4.8
Cc1cc(C)nc(SCc2ccc(C(=O)N/N=C/c3cccc(O)c3O)cc2)n1 | -2.2 | -7.8 | -0.6 | 6.3 | -6.8 | -8.9
Cc1ccc(C)c(NC(=S)NNC(=O)c2csc(C)c2C)c1 | -1.8 | 3.9 | -4.8 | 0.9 | 0.5 | 8.7
COc1ccc(/C=C2\CCn3c2nc2cc(C(=O)O)ccc2c3=O)cc1OC | 9.2 | 1.8 | 10.3 | 0.0 | 10.9 | 2.9
SMILES | procasp3 activ | GAA850 FXN act | Calb FLC | HIF act | procasp7 counter | Neddylation inh
Oc1ccccc1-c1nc(NC2CCCC2)c2ccccc2n1 | -3.8 | 1.3 | 20.5 | -0.4 | -1.4 | i
CCOC(=O)C1=C(COC(=O)/C=C/c2ccc(SC)cc2)NC(=O)NC1C (stereo not drawn) | -5.0 | 3.2 | 5.7 | 0.5 | 13.8 | 51.1*
Cc1cc(C)cc(-n2c3ccc(NC(=S)NC4CCCCC4)cc3c(=O)n2C)c1 | . | -0.2 | . | . | . | .
CCOC(=O)c1c(NC(=O)CN2CCN(C(=O)c3ccco3)CC2)sc2c1CCCC2 | 4.1 | 2.2 | 102.7* | -0.6 | 0.3 | 6.8
Cc1ccc(-c2nn(-c3ccccc3)cc2/C=C(\C#N)c2cccc(C#N)c2)o1 | -15.4 | 0.6 | 2.6 | 0.4 | -5.9 | 37.2*
O=C1C(=O)c2ccccc2C(O)=C1c1cccc([N+](=O)[O-])c1 | 3.2 | -1.9 | 53.4 | 23.2* | 7.8 | -51.7
CC(=O)NNC(=S)NC(=O)C(c1ccccc1)c1ccccc1 | -3.4 | -1.5 | 99.1* | -1.0 | -8.6 | 3.5
COc1cc(C(=O)Oc2ccccc2/C=N/NC(=O)c2ccc(C)c(Cl)c2)cc(OC)c1OC | 1.1 | -0.2 | -14.4 | 0.9 | 7.3 | 5.8
CCCC(=O)NC(c1ccc(OC)cc1)c1ccc2cccnc2c1O (stereo not drawn) | 1.6 | -13.3 | 101.8* | 73.5* | -1.2 | 0.8
O=C(NNC(=S)Nc1cccc(Cl)c1)c1ccccc1 | 2.0 | 4.9 | 5.4 | 3.1 | -8.0 | 8.3
Cc1sc(NC(=O)c2ccco2)c(CN2CCN(c3ccccn3)CC2)c1C | -12.4 | 0.9 | 62.0 | 5.4 | -2.1 | 45.1*
Cc1ccc(CNC(=O)C2(C)CCN2C(=O)Cc2ccc(C(C)(C)C)cc2)cc1 (stereo not drawn) | . | 0.9 | . | . | . | 1.5
CC1(C(=O)NS(=O)(=O)c2ccccc2Cl)CCN1C(=O)C1(c2ccc(Cl)cc2)CCC1 (stereo not drawn) | . | 0.0 | . | . | . | 1.6
CCCc1c(C(=O)N/N=C/c2c[nH]c3ccccc23)nnn1-c1nonc1N | . | -0.7 | . | . | . | 23.1
COc1ccc(CNC(=S)N/N=C/c2ccc(O)c(OC)c2)cc1 | 0.4 | -2.2 | ? | 20.5* | 0.7 | -3.0
O=C(N/N=C/c1ccccn1)c1cc(-c2ccc(Br)cc2)nc2ccccc12 | 5.4 | 1.4 | -6.9 | 9.1 | 7.8 | 46.2*
CCOC(=O)[C@]12CCCC=C1N(Cc1ccco1)C(=O)[C@H](CC(=O)NCCCN1CCCC1=O)C2 | . | . | . | . | . | 1.4
COCCNC(=O)C(c1ccc(C)o1)N(CCOC)C(=O)Cn1nnc2ccccc21 (stereo not drawn) | 2.0 | -0.8 | 81.6* | -0.3 | -7.1 | -11.0
O=C(N/N=C/c1cc(Br)ccc1O)C(c1ccncc1)N1CCOCC1 (stereo not drawn) | 15.5 | -4.6 | 19.7 | 12.2* | 10.7 | 46.8*
CC(C)c1ccc(C2=C(O)c3ccccc3C(=O)C2=O)cc1 | 11.1 | 2.3 | 99.2* | 0.0 | -3.0 | -37.2
COc1ccc(CCCNC(=O)C2Cc3c(-c4ccccc4)ccnc3O2)cc1 (stereo not drawn) | . | -1.3 | . | . | . | -5.6
O=C(Nc1nnc(SCc2ccc(F)cc2)s1)c1ccccn1 | . | 3.8 | 103.1* | 7.0 | . | 18.2
C/C(=N\Nc1cccc(C(=O)O)c1)c1ccc(Cl)s1 | 2.6 | 2.3 | 78.0* | -0.5 | -0.8 | -35.8
COc1ccc(N2CCN(C(=O)C(Cc3ccccc3)NC(=O)c3ccccc3)CC2)cc1 (stereo not drawn) | . | 0.3 | . | . | . | -17.7
CC(=O)N(Cc1ccc(F)cc1)C1=C(NCc2ccccc2)C(=O)c2ccccc2C1=O | . | -8.1 | 89.3* | 0.9 | . | -26.8
